High-throughput results: PubChem, The Scripps Research Institute Molecular Screening Center
DDE Tn6 FP inh – disrupts Tn6 cyclic peptide binding to fibrin D-Dimer-E complex | P02675 | Fibrin DD(E) TRITC-Tn6 fluorescence polarization displacement | inhibition, % at 8.3 µM | 370,000 compounds, 0.21% hits | AID 720509;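 active means inhibition above a per-campaign cutoff: mean of compounds within control limits plus 3 SD, cut at about 15% in these data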
Tn7 DDE FP – inhibitors of Tn7 peptide binding to human fibrin DD(E). P02675. FP displacement of FITC-Tn7 peptide from fibrin DD(E); 0% = median of compound wells per plate. inhibition, % at 8.3 µM. 370,000 compounds, 0.13% hits;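 active means inhibition above the mean of compounds falling within the control limits plus 3 SD of them, cut at about 14% in these data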
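Assay system: human fibrin DD(E) protein / Input: 2 µM fibrin DD(E) / Benchmarks: high control of 10 µM Aha-Tn7 peptide / Measured by: fluorescence polarization of the labelled Tn7 tracer / Medium: Tris buffer with calcium and detergent, pH 7.8 / Timing: 10 min compound pre-incubation, 3 h probe incubation at room temperature / Repeats: one replicate per compound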
ASAP1 GAP inh – blocks human ASAP1-stimulated Arf1 GTP hydrolysis. Q9ULH1. GDP FP detection. inhibition, % at 16.5 µM. 360,000 compounds, 0.19% hits. AID 624377; in the data active means inhibition above about 25%
Target sequence (Q9ULH1 325-724 limits assumed): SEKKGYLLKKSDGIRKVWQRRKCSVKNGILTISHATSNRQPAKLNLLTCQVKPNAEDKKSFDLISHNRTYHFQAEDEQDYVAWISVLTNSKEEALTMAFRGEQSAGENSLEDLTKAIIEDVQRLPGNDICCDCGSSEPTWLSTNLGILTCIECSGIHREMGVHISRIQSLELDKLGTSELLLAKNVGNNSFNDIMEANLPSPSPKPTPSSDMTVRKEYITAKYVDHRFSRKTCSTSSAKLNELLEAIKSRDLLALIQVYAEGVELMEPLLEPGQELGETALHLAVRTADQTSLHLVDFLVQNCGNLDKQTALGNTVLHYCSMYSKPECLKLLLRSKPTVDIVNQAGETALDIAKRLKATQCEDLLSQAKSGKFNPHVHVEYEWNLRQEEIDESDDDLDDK
ARFGAP1 inhibitor – inhibitors of rat ARFGAP1; Q62848; Arfgap1-stimulated ARF1 GTP hydrolysis, GDP FP detection; inhibition, % at 16.5 µM; 360,000 compounds, 0.26% hits;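 active means inhibition above a per-plate limit, mean inhibition of low control wells plus 3 SD, cut at about 25% in these data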
Target sequence (Q62848 1-136 limits assumed): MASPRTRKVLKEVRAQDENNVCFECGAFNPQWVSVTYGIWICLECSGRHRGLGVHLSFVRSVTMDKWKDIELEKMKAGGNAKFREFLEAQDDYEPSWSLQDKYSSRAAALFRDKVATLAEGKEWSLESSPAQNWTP
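Material: rat Arfgap1 catalytic domain, aa 1-136; also added: human ARF1(Δ1-17)-GTP substrate; compound dosing: one concentration, 16.5 µM, DMSO 1.26%; incubation: GTP hydrolysis reaction 2 h at 25 °C; measured by: Tracer-displacement fluorescence polarization with EDTA stop, 620/688 nm; evaluation: % inhibition from polarization; repeats: one replicate per compound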
ARFGAP1 confirm – rat ARFGAP1 inhibition, confirmed; inhibition, % at 16.5 µM; ARFGAP1-stimulated ARF1 GTP hydrolysis, GDP tracer FP; shares compounds with ARFGAP1 inhibitor; 890 compounds, 30% hits;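 active means average inhibition over triplicates above the hit cutoff set in the earlier primary screen, cut at about 25% in these data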
Of the large screens only hits and unclear results are named; the others gave an inactive call (follow-up assays come after a bar, where shown). An excerpt weighted towards active compounds, which were near 0.74% of everything screened.

COc1cc2c3nnc(-c4ccccc4)c-3cn(Cc3ccc(F)cc3)c2cc1OC	none
CCC1CCC2(CC1)NC(=O)N(CC(=O)Nc1cccc(S(=O)(=O)N(C)c3ccccc3)c1)C2=O (stereo unspecified)	ARFGAP1 inhibitor 41.1 | ARFGAP1 confirm inactive
O=C1c2ccccc2C(Nc2ccc3c(c2)OCCO3)N1c1ccccn1 (stereo unspecified)	none
COC(=O)[C@H](CC1(c2cn(S(=O)(=O)CC[Si](C)(C)C)c3ccccc23)C(=O)Nc2ccccc21)NC(=O)OC(C)(C)C (stereo partly specified)	none (no result: ASAP1 GAP inh, ARFGAP1 inhibitor)
CC(C)C(C#CC1CC1)N(Cc1ccc2c(c1)OCO2)C(N)=NC(=O)/C=C/c1ccccc1 (stereo unspecified)	none (no result: ASAP1 GAP inh, ARFGAP1 inhibitor)
COc1ccc(-n2c(SCC(=O)Nc3ccc(S(=O)(=O)Nc4nccs4)cc3)nnc2-c2ccccc2)cc1	none (no result: ASAP1 GAP inh, ARFGAP1 inhibitor)
S=C(NCc1cccnc1)Nc1cccc(Cl)c1	none
CC(C)=CCC1=C(OCC(=O)O)C(=O)c2ccccc2C1=O	ARFGAP1 inhibitor 25.2 | ARFGAP1 confirm inactive
CCSc1nnc(Cc2cc(=O)[nH]c(=O)[nH]2)n1-c1ccc(Cl)cc1	ARFGAP1 inhibitor 29.5 | ARFGAP1 confirm inactive
O=C(Nc1cccc(Cl)c1)Nc1sccc1-c1nc2ccccc2s1	ARFGAP1 inhibitor 27.3 | ARFGAP1 confirm inactive
CN(C)S(=O)(=O)Nc1ccc2c(c1)Cc1ccccc1-2	ARFGAP1 inhibitor 28.1 | ARFGAP1 confirm inactive
CSc1nc(O)c(/C=C2\C=Nc3ccccc32)[nH]1	none
COc1cc2c3nnc(-c4ccc(F)cc4)c-3cn(Cc3ccc(C)cc3)c2cc1OC	ARFGAP1 inhibitor 39.0 | ARFGAP1 confirm 47.6
CS(=O)(=O)N1CCCC(C(=O)NCc2ccc(F)cc2)C1 (stereo unspecified)	ARFGAP1 inhibitor 27.2 | ARFGAP1 confirm inactive
CN1CCN(c2ccc(Cl)cc2NC(=O)/C=C/c2ccc(F)cc2)CC1	ARFGAP1 inhibitor 25.1 | ARFGAP1 confirm inactive
S=C(NCc1cccnc1)Nc1cc(Cl)cc(Cl)c1	ARFGAP1 inhibitor 25.2 | ARFGAP1 confirm inactive
O=[N+]([O-])c1ccc2nc(COCc3nc4ccccc4[nH]3)[nH]c2c1	none (no result: ASAP1 GAP inh, ARFGAP1 inhibitor)
CCOc1ccccc1NC(=O)c1ccc(OCC)c([N+](=O)[O-])c1	none
COc1ccc(C(=O)C=CNNC(=O)c2ccc(Cl)cc2)cc1	ARFGAP1 inhibitor 26.1 | ARFGAP1 confirm inactive
Cc1nn(Cc2ccc(C(=O)Nc3ccc(C(=O)OC(C)C)cc3)o2)c(C)c1Cl	ARFGAP1 inhibitor 25.9 | ARFGAP1 confirm 26.7
O=C1c2ccccc2C(Nc2ccc3c(c2)OCCO3)N1c1ccc(Cl)cn1 (stereo unspecified)	ARFGAP1 inhibitor 25.4 | ARFGAP1 confirm inactive
C=CCN1C(=O)[C@@H](CC(=O)NCc2cccc(C(F)(F)F)c2)[C@]2(C(=O)OC)CCCCC=C12	none (no result: ASAP1 GAP inh, ARFGAP1 inhibitor)
C=C(C)C(=O)OCC(O)COc1ccc(C(C)(C)c2ccc(OCC(O)COC(=O)C(=C)C)cc2)cc1 (stereo unspecified)	ARFGAP1 inhibitor 32.3 | ARFGAP1 confirm inactive
Cc1ccc(CNC2CCC23CCC(c2ccccc2)CC3)o1 (stereo unspecified)	none (no result: ASAP1 GAP inh, ARFGAP1 inhibitor)
OC(c1cccc(Cl)c1)c1nc(-c2csc3ccccc23)cs1 (stereo unspecified)	ARFGAP1 inhibitor 24.6 | ARFGAP1 confirm inactive
O=C(Nc1ccccc1)Nc1nc2ncccn2c1-c1ccc(F)cc1	none (no result: ASAP1 GAP inh, ARFGAP1 inhibitor)
CC(=O)Nc1nc2ncccn2c1-c1ccc(F)c(F)c1	none (no result: ASAP1 GAP inh, ARFGAP1 inhibitor)
C=CCN1[C@H](C)COc2cccc(F)c2S1(=O)=O	none (no result: ASAP1 GAP inh, ARFGAP1 inhibitor)
COc1cccc(/C=C2\Oc3cc(OCC(=O)N4CCCC4)ccc3C2=O)c1OC	none
COc1ccc(-n2c(SCC(=O)Nc3ccc4c(c3)OCO4)nc3ccccc3c2=O)cc1	none
COC(=O)c1cccc(NS(=O)(=O)c2cccs2)c1C	none
Cc1ccc(NC(=O)C(C)N=C2NS(=O)(=O)c3ccccc32)cc1F (stereo unspecified)	ARFGAP1 inhibitor 37.6 | ARFGAP1 confirm inactive
COc1ccc(C#CCN(C)/C(N)=N/C(=O)OCc2ccccc2)cc1	none (no result: ASAP1 GAP inh, ARFGAP1 inhibitor)
Cc1ccc(S(=O)(=O)N(CCc2ccccc2)CC(=O)N2CCOCC2)cc1	none (no result: ASAP1 GAP inh, ARFGAP1 inhibitor)
Cc1cc(C)c(S(=O)(=O)N(CC(=O)NCc2cccnc2)C2CCCCC2)c(C)c1	ARFGAP1 inhibitor 29.5 | ARFGAP1 confirm inactive
